Assay results reported in ChEMBL document CHEMBL5046221, “Identification of Pyrimidine-Based Lead Compounds for Understudied Kinases Implicated in Driving Neurodegeneration” (J Med Chem, 2022).
Calls of active or inactive are those of the source. No cut-off for these calls is given here.

Assays:
[1] = biological target: T1, Macrophage colony-stimulating factor 1 receptor (Homo sapiens, UniProt P07333); test: Inhibition of recombinant human FMS (538 to end residues) using KKKSPGEYVNIEFG as substrate measured after 40 mins in presence of [gamma33P]ATP by radiometric scintillation counting method
Procedure, shortened: (§1)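 Eurofins radiometric kinase assay run at ATP equal to Km for each kinase. 9-point dose–response in duplicate gives the IC50.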

[2] = biological target: T2, MAP/microtubule affinity-regulating kinase 3 (Homo sapiens, UniProt P27448); test: Displacement of tracer K9 from NLuc fused MARK3 (unknown origin) expressed in HEK293 cells by NanoBRET assay; format: cell-based
Target sequence in this assay (P27448 whole entry, the tested form may be a part): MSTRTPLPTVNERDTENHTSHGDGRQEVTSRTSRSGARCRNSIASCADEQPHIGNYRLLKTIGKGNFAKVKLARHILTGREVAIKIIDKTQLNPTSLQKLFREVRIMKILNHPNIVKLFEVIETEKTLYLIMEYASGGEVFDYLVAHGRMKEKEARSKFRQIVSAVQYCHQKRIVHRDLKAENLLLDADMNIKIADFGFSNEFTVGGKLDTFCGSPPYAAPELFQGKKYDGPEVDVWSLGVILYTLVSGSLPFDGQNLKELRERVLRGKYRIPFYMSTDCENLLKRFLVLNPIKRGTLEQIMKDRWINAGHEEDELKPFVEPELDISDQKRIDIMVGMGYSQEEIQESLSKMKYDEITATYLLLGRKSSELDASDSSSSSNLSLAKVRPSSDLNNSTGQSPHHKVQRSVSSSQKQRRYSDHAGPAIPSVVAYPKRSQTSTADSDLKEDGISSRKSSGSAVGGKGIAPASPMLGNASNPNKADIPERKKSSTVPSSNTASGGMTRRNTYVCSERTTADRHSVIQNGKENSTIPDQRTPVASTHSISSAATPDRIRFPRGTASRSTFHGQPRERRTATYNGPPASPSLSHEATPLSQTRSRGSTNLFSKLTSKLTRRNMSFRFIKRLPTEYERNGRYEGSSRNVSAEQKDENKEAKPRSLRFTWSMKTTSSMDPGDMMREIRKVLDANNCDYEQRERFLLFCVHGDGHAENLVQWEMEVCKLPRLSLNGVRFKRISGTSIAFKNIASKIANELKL

[3] = biological target: T3, Serine/threonine-protein kinase 17A (Homo sapiens, UniProt Q9UEE5); test: Displacement of tracer K9 from NLuc fused DRAK1 (unknown origin) expressed in HEK293 cells by NanoBRET assay; format: cell-based
T3 sequence (Q9UEE5 whole entry): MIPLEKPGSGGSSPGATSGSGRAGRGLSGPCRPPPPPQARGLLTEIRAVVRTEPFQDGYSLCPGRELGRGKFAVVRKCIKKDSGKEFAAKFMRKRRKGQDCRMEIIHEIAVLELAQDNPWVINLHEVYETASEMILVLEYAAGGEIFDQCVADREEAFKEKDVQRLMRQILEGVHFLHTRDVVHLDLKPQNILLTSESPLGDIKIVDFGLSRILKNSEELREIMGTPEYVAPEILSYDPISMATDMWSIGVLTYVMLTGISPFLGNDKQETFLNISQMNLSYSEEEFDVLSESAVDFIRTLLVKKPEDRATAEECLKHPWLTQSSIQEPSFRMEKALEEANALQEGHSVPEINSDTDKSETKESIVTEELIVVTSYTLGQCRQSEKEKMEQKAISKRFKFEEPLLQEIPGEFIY

[4] = biological target: T4, Serine/threonine-protein kinase TBK1 (Homo sapiens, UniProt Q9UHD2); test: Displacement of tracer K5 from NLuc fused TBK1 (unknown origin) expressed in HEK293 cells by NanoBRET assay; format: cell-based
T4 sequence (Q9UHD2 whole entry): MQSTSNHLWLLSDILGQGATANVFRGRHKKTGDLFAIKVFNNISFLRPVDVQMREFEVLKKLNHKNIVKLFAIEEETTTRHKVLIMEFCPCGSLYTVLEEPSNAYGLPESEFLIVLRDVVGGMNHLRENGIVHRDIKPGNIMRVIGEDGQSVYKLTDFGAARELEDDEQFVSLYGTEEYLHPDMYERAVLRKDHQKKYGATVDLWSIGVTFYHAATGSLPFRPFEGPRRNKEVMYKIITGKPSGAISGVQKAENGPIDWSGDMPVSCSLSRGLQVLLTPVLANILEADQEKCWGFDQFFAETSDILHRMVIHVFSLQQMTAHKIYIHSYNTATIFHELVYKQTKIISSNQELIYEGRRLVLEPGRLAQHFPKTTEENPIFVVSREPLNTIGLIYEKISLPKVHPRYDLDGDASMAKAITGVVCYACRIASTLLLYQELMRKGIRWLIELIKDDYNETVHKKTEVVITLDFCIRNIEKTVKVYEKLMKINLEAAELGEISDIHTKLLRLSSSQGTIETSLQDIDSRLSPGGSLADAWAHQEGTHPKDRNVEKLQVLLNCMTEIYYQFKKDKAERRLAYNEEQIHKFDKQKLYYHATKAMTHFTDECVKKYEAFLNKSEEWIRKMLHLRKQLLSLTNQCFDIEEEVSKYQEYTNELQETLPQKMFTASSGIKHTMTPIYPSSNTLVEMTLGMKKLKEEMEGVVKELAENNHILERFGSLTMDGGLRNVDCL
Procedure, shortened: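 HEK293 cells grown in DMEM with 10% FBS at 37 °C, 5% CO2. NanoBRET assay run in dose–response per manufacturer's protocol with tracer K-5 at 0.5 μM. SEM calculated for assays run more than once.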

[5] = biological target: T1, Macrophage colony-stimulating factor 1 receptor; test: Inhibition of NanoLuc-fused CSF1R (unknown origin) expressed in HEK293 cells incubated for 2 hrs by NanoBRET assay; format: cell-based
[6] = biological target: T5, Non-receptor tyrosine-protein kinase TYK2 (Homo sapiens, UniProt P29597); test: Inhibition of human TYK2 (875 to end residues) using GGMEDIYFEFMGGKKK as substrate measured after 40 mins in presence of [gamma33P]ATP by radiometric scintillation counting method
Procedure, shortened: (§2)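 Eurofins radiometric enzymatic assay with ATP at Km for each kinase. IC50 was derived from a 9-point dose–response curve run in duplicate.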

[7] = biological target: T5, Non-receptor tyrosine-protein kinase TYK2; test: Inhibition of NanoLuc-fused TYK2 (unknown origin) expressed in HEK293 cells incubated for 2 hrs by NanoBRET assay; format: cell-based
Procedure, shortened: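 Cellular NanoBRET target-engagement assays were run by Carna Biosciences to the manufacturer's protocol. Dose–response was in singlicate, with compounds tested at concentrations up to 10 μM.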

[8] = Kinetic solubility of compound in PBS at pH 7.4 incubated for 24 hrs by chemiluminscent nitrogen detection method; format: physicochemical; details: buffer, pH 7.4, 24 h
Procedure, shortened: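 Filtrates were quantified by total chemiluminescent nitrogen determination against a calibration curve, with correction for background nitrogen from DMSO and medium.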

[9] = biological target: T6, MAP/microtubule affinity-regulating kinase 4 (Homo sapiens, UniProt Q96L34); test: Displacement of tracer K5 from NLuc fused MARK4 (unknown origin) expressed in HEK293 cells by NanoBRET assay; format: cell-based
T6 sequence (Q96L34 whole entry): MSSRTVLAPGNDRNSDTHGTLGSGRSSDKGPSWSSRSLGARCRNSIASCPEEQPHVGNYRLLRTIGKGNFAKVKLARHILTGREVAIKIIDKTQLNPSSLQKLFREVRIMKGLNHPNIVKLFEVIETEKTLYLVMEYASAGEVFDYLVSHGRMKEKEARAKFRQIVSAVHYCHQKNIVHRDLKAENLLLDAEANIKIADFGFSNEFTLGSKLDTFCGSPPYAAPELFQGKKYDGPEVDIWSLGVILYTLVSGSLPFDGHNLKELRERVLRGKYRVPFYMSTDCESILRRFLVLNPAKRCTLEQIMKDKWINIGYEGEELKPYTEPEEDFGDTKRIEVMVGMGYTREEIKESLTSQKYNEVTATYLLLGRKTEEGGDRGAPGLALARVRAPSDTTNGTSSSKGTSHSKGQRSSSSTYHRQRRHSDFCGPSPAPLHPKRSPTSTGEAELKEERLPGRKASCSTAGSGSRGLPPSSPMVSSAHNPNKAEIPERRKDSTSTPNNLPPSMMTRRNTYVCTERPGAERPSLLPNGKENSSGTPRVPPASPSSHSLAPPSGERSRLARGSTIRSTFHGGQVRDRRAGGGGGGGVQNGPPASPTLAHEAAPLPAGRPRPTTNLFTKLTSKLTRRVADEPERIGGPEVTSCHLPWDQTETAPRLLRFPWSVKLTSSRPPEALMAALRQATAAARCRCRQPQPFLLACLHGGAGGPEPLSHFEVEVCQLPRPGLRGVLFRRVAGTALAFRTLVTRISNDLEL

[10] = Effective permeability in PBS at 7.4 incubated for 5 hrs by PAMPA analysis; format: ADME; details: pH 7.4, 5 h
Procedure, shortened: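 PAMPA: DMSO stocks were diluted in PBS pH 7.4 and placed in the donor compartment, with PBS pH 7.4 in the acceptor, for 5 h. Both compartments were quantified by CLND against a calibration curve, with background nitrogen correction. Effective permeability was calculated from donor and acceptor concentrations using measured rather than assumed solubility.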

[11] = biological target: Tyrosine-protein kinase JAK2 (Homo sapiens) (UniProt O60674); test: Inhibition of recombinant human JAK2 (808 to end residues) using KTFCGTPEYLAPEVRREPRILSEEEQEMFRDFDYIADWC as substrate at 1 uM incubated for 40 mins in presence of [gamma-33P-ATP] by radiometric scintillation assay relative to control
Procedure, shortened: (§3)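 Eurofins radiometric kinase assay with ATP at Km for each kinase. Compound was tested at a single 1 μM concentration in duplicate, and the result is reported as percent of control.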

[12] = biological target: T7, Serine/threonine-protein kinase 17A (Homo sapiens) (UniProt Q9UEE5); test: Inhibition of recombinant human DRAK1 using KKLNRTLSFAEPG as substrate after 40 mins in presence of [gamma-33ATP] by scintillation counting based radiometry assay; procedure, shortened: as §1
T7 sequence (whole entry): T3 sequence (Q9UEE5 whole entry)

[13] = biological target: Serine/threonine-protein kinase MARK1 (Homo sapiens) (UniProt Q9P0L2); test: Inhibition of recombinant human MARK1 (2 to end residues) using KKKVSRSGLYRSPSMPENLNRPR as substrate incubated for 40 mins in presence of [gamma-33ATP] by scintillation counting based radiometry assay; procedure, shortened: as §2
[14] = biological target: AP2-associated protein kinase 1 (Homo sapiens, UniProt Q2M2I8); test: Inhibition of human AAK1 using peptide as substrate incubated for 120 mins in presence of [gamma-33ATP] by scintillation counting based radiometry assay; procedure, shortened: as §1
[15] = biological target: T8, Serine/threonine-protein kinase 17B (Homo sapiens) (UniProt O94768); test: Inhibition of recombinant human DRAK2 using KKRPQRRYSNVF as substrate after 120 mins in presence of [gamma-33ATP] by scintillation counting based radiometry assay; procedure, shortened: as §2
T8 sequence (whole entry): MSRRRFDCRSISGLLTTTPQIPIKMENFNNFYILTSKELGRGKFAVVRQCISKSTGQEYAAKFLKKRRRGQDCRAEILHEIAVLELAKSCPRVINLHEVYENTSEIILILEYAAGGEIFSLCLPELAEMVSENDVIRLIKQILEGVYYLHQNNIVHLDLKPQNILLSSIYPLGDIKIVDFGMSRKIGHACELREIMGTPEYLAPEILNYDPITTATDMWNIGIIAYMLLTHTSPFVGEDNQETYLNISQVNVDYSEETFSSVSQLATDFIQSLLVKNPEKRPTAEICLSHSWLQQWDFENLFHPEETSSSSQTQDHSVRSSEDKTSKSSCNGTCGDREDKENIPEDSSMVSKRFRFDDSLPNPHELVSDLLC

[16] = biological target: High affinity nerve growth factor receptor (Homo sapiens, UniProt P04629); test: Inhibition of human TrkA (440 to end residues) using KKKSPGEYVNIEFG as substrate measured after 40 mins in presence of [gamma33P]ATP by scintillation counting method; procedure, shortened: as §1
[17] = biological target: Aurora kinase B (Homo sapiens) (UniProt Q96GD4); test: Inhibition of full length recombinant human AURKB using AKRRRLSSLRA as substrate at 1 uM incubated for 40 mins in presence of [gamma-33P-ATP] by radiometric scintillation assay relative to control; procedure, shortened: as §3
[18] = Inhibition of human TTBK1 (1 to 479 residues) using Casein as substrate measured after 40 mins in presence of [gamma33P]ATP by scintillation counting method; procedure, shortened: as §1
[19] = biological target: BMP-2-inducible protein kinase (Homo sapiens, UniProt Q9NSY1); test: Inhibition of 1recombinant human BMP2K using myelin basic protein as substrate incubated for 120 mins in presence of [gamma-33P-ATP] by radiometric scintillation assay
[20] = biological target: T9, MAP/microtubule affinity-regulating kinase 4 (Homo sapiens) (UniProt Q96L34); test: Inhibition of recombinant full length human MARK4 using KKKVSRSGLYRSPSMPENLNRPR as substrate incubated for 40 mins in presence of [gamma-33ATP] by scintillation counting based radiometry assay; procedure, shortened: as §2
T9 sequence (whole entry): T6 sequence (Q96L34 whole entry)

[21] = biological target: Mitogen-activated protein kinase kinase kinase 9 (Homo sapiens) (UniProt P80192); test: Inhibition of recombinant human MLK1 (134 to 414 residues) using casein as substrate incubated for 40 mins in presence of [gamma-33ATP by scintillation counting based radiometry assay; procedure, shortened: as §2
[22] = biological target: T2, MAP/microtubule affinity-regulating kinase 3; test: Inhibition of recombinant full length human MARK3 using KKKVSRSGLYRSP as substrate incubated for 40 mins in presence of [gamma-33ATP] by scintillation counting based radiometry assay; procedure, shortened: as §2
Target sequence in this assay (P27448 whole entry, looked up, the tested form may be a part): as the sequence (P27448 whole entry, the tested form may be a part) above

[23] = biological target: NUAK family SNF1-like kinase 1 (Homo sapiens) (UniProt O60285); test: Inhibition of recombinant human ARK5 (2 to end residues) using KKKVSRSGLYRSPSMPENLNRPR as substrate incubated for 40 mins in presence of [gamma-33ATP] by scintillation counting based radiometry assay; procedure, shortened: as §2

T1 sequence (P07333 whole entry): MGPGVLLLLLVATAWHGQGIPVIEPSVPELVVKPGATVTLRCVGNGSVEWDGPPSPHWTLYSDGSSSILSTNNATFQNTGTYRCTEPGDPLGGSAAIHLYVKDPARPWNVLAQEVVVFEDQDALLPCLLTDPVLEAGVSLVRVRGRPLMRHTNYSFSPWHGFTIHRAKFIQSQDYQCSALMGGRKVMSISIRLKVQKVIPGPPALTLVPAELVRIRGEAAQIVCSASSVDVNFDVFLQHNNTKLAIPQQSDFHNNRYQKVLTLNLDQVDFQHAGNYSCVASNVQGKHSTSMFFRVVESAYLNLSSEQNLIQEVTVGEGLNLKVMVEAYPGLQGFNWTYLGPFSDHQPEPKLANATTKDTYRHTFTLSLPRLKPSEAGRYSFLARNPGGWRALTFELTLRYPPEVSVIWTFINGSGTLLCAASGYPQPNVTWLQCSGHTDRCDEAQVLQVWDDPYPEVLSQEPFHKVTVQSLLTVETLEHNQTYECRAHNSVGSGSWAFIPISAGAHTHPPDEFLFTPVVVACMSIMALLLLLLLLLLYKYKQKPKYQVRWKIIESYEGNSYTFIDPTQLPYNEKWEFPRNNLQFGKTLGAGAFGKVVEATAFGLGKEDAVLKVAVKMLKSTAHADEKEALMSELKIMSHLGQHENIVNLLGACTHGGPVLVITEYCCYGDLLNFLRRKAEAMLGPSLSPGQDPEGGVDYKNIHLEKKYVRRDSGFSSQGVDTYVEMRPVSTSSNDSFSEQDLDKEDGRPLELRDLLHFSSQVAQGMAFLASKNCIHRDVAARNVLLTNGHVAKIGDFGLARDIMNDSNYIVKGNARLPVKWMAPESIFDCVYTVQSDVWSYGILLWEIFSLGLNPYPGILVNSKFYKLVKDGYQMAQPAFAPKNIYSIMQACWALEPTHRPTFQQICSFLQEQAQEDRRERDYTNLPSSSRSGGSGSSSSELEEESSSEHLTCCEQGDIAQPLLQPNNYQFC
Sequence of Tyrosine-protein kinase JAK2 (Homo sapiens) (O60674 whole entry): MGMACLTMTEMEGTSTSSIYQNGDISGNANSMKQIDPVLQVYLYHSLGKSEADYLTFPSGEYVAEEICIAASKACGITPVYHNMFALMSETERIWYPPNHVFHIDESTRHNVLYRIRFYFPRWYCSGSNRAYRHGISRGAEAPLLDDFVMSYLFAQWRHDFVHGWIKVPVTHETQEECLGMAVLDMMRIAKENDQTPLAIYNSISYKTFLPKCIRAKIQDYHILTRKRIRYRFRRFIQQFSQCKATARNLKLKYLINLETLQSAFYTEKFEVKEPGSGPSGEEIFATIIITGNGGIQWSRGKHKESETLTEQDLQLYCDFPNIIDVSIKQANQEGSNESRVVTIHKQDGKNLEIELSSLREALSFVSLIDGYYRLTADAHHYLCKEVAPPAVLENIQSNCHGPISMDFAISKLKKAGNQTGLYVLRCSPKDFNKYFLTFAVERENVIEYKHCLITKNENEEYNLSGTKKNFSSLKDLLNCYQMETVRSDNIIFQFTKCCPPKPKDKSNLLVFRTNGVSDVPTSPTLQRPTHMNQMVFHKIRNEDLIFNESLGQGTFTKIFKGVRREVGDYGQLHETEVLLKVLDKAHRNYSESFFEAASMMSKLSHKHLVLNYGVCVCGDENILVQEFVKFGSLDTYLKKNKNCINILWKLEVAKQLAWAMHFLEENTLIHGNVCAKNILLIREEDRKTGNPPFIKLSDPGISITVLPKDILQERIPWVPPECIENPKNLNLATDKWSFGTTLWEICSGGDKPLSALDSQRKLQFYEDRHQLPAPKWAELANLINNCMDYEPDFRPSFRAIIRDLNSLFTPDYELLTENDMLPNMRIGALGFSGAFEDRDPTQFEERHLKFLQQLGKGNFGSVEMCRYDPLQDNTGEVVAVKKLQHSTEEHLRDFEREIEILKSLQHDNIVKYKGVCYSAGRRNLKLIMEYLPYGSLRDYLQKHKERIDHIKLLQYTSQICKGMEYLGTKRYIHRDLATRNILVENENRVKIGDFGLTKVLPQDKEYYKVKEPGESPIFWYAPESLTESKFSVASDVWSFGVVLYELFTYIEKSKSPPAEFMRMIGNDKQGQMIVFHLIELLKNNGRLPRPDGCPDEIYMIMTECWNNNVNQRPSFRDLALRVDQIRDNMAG
Sequence of Serine/threonine-protein kinase MARK1 (Homo sapiens) (Q9P0L2 whole entry, looked up): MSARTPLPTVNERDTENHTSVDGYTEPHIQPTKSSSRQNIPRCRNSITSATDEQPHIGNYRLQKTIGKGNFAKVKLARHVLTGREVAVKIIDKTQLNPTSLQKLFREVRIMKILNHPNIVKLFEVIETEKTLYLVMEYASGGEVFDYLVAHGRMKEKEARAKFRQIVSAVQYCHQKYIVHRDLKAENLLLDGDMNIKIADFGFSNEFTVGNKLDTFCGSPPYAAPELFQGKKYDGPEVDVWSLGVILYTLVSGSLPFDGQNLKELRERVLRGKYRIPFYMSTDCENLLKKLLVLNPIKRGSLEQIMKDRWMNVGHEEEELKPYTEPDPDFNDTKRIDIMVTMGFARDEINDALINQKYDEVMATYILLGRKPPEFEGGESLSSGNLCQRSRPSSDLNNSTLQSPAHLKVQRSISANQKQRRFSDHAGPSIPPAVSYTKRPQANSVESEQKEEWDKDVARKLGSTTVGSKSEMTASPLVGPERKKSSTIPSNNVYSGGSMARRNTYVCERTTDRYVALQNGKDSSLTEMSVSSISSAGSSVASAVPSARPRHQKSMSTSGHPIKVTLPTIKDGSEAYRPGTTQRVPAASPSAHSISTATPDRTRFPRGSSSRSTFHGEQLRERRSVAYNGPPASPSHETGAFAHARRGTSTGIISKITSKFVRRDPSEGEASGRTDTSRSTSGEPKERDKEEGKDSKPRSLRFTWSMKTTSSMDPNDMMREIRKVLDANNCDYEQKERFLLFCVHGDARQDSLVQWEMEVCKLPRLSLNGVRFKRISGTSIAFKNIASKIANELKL
T5 sequence (P29597 whole entry): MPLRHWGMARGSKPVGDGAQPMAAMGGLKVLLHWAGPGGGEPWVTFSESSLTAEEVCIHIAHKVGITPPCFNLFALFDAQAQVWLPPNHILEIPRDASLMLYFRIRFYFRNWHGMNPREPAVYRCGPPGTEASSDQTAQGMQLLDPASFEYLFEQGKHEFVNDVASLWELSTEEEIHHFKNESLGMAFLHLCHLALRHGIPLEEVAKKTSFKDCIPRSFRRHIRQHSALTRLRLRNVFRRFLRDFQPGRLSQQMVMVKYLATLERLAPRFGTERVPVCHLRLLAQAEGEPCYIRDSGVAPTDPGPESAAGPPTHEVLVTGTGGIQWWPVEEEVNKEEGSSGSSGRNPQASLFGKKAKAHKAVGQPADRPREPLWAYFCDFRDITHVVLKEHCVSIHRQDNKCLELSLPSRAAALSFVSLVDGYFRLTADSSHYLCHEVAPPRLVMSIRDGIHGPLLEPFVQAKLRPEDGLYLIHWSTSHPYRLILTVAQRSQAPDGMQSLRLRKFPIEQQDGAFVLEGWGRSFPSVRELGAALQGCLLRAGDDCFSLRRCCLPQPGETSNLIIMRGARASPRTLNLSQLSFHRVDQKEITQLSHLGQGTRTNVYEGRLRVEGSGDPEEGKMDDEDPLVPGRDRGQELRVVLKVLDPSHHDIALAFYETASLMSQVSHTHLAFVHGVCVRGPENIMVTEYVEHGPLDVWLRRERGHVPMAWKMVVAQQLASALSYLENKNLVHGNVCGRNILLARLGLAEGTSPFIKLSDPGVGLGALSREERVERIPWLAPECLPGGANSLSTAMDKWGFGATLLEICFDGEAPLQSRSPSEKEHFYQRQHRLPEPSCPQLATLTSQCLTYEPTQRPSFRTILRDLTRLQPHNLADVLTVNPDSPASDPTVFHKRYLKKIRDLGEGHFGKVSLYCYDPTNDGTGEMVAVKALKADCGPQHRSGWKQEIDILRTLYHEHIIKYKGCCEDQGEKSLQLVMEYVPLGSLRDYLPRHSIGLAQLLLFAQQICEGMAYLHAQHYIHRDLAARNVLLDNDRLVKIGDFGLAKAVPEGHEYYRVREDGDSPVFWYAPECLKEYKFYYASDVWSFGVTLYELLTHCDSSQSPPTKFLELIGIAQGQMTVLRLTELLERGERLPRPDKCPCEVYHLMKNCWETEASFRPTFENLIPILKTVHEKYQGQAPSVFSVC

| SMILES | IC50 [2] | IC50 [3] | IC50 [4] | Kinetic solubility [8] | IC50 [9] | % control [11] | inhibition [13] | Peff [10] | further results |
| --- | --- | --- | --- | --- | --- | --- | --- | --- | --- |
| NS(=O)(=O)c1ccc(CNc2ccnc(Nc3cccc(NC(=O)N4CCCC4)c3)n2)cc1 | > 10 µM | > 10 µM | > 10 µM | 147 µM | > 10 µM | 62% |  |  | IC50 [1]: 305 nM; IC50 [5]: > 10 µM; IC50 [6]: 33 nM; IC50 [7]: > 10 µM; Peff ([10]; BLD = below limit of detection): Bld |
| Cc1nn(CC(F)(F)F)cc1Nc1ncc(Br)c(NCCCNC(=O)C2CCC2)n1 | > 10 µM | 0.126 µM | 0.321 µM | 40.3 µM | 3.54 µM |  | Active | 3.73 10^-6 cm/s | inhibition [12]: Active; inhibition [14]: Active; inhibition [15]: Active |
| NS(=O)(=O)c1ccc(CNc2nc(Nc3cccc(NC(=O)N4CCCC4)c3)ncc2C2CC2)cc1 | > 10 µM | > 10 µM | > 10 µM | 85.6 µM | > 10 µM | 107% |  | 2.6 10^-6 cm/s | IC50 [16]: 477 nM; % control [17]: 61%; IC50 [18]: 128 nM; IC50 [19]: 2920 nM |
| c1cc(CN2CCOCC2)cc(Nc2ncc(C3CC3)c(NCCc3c[nH]cn3)n2)c1 | 4.01 µM | 3.62 µM | > 10 µM |  | 0.808 µM |  | Active | 5.61 10^-7 cm/s | inhibition [20]: Active; inhibition [21]: Active; Kinetic_solubility [8]: 173.6 µM; inhibition [22]: Active; inhibition [23]: Active |
